Data taken from PubChem BioAssay AID1230 (PCMD, 2008).
The whole screen tested about 210,000 compounds, of which about 220 (0.1%) were called active.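 Rule for the calls: active = signal enhancement of 30% or more; inactive = the rest.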 Many of the other results were omitted from the sample, so actives are more common in it than they were.

These compounds were tested against E3 ubiquitin-protein ligase Mdm2 (Homo sapiens) (UniProt Q00987) (assay: MDM2-luciferase reporter signal enhancers, primary screen, MDM2 E3 ligase inhibitor project, cell-based, luminescence, 1536-well (AID 1230;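 note: higher signal means inhibition of MDM2 E3 ligase activity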)). Details: cell-based MDM2 ubiquitination luciferase reporter, 2 h; at 5 µM; hits give high values; 0 = plate control, 100 = twice control, blank-subtracted.
Summary of the method: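 system = mammalian cells stably expressing self-ubiquitinating, self-degrading MDM2 E3–luciferase fusion | quantity = 2000 cells per well seeded | incubation = 4 h cell settling then 2 h compound exposure, 37 °C | signal = SteadyLite luminescence, 15 min reagent step | benchmarks = plate control and blank wells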

E3 ubiquitin-protein ligase Mdm2 (Homo sapiens), sequence (Q00987 whole entry, looked up, the tested form may be a part): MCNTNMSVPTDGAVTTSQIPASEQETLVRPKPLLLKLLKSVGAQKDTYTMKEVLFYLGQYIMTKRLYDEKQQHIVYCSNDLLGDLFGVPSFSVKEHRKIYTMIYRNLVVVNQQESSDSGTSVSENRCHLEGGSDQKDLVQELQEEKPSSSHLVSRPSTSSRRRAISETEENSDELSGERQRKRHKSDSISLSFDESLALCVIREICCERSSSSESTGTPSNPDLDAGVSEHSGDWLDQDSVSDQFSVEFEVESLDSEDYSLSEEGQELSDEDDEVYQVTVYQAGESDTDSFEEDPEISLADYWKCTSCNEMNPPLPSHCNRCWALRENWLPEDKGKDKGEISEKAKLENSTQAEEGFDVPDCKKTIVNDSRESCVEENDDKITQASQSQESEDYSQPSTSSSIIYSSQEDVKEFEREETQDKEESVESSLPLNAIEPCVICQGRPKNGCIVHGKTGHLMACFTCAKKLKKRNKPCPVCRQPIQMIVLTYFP

Structure (SMILES)	signal enhancement
C/C(=N\NC(=O)c1nc(C)cc(C)n1)c1ccccc1	-2.38% (inactive)
COc1ccc(NC(=S)Nc2ccccc2Cl)cn1	-15.3% (inactive)
CN(Cc1nc(-c2cnccn2)no1)Cc1n[nH]c2c1CCCCC2	-8.5% (inactive)
Cc1cc(C)cc(OCC(=O)NNC(=O)c2cc3ccccc3oc2=O)c1	1.34% (inactive)
Cc1cc(NC(=O)OC(C)C)ccc1-c1ccc(NC(=O)OC(C)C)cc1C	0.08% (inactive)
COCc1cc(=O)oc2cc(NS(=O)(=O)c3ccc(C)cc3)ccc12	-14.3% (inactive)
CCC1(C)Cc2c(sc3nc(SC)[nH]c(=O)c23)CO1 (centres undefined)	-9.94% (inactive)
CC(C)(C)CN1C(=O)C(=O)NC[C@H]1Cc1cccc2ccccc12	-5.59% (inactive)
Nc1nc(Sc2ncccc2[N+](=O)[O-])n[nH]1	1.65% (inactive)
CCS(=O)(=O)Nc1cc(C(=O)OC)ccc1C(=O)OC	-8.23% (inactive)
O=C(NCC1CCCO1)c1cc(-c2ccccc2)nc2ccccc12 (centres undefined)	-4.98% (inactive)
CCCC(=O)Nc1nnc(-c2ccccc2)o1	-6.24% (inactive)
O=C(CCCOc1ccccc1)Nc1cccc(C(=O)O)c1	-14.6% (inactive)
Cc1cc(OC(=O)c2ccccc2)c([N+](=O)[O-])c(=O)[nH]1	39.8% (active)
CC(C)CCNC(=O)C1CCC(CNc2c(N3CCC(C)CC3)c(=O)c2=O)CC1 (centres undefined)	-5.11% (inactive)
Cn1nccc1NC(=O)Nc1ccc(OC(F)(F)F)cc1	-5.96% (inactive)
Cc1ccc(S(=O)(=O)NC(=O)N2CCCN(Cc3ccc(F)cc3)CC2)cc1	-8.58% (inactive)
COc1ccc(C(=O)Nc2ccc(NC(=O)C(C)C)nc2)cc1	-20.6% (inactive)
O=C(CSc1nnnn1-c1ccc(O)cc1)c1ccc(F)cc1	-12.1% (inactive)
COc1c(N2CCN(C(=S)Nc3ccccc3F)C(C)C2)c(F)cc2c(=O)c(C(=O)O)cn(C3CC3)c12 (centres undefined)	0.25% (inactive)
O=C(CCS(=O)(=O)Cc1ccccc1F)NCCCN1CCCCC1	35.1% (active)
CN(c1ccc(OCC(=O)NC2=NCCS2)cc1)S(=O)(=O)c1ccc(F)cc1	-0.06% (inactive)
Nc1ccc(-c2nnc(-c3ccc(-c4ccccc4)cc3)o2)cc1	-17.1% (inactive)
Cn1c(CSCC(=O)Nc2ccccc2)nnc1SCc1ccccc1	-7.31% (inactive)

Structure (SMILES)	signal enhancement
CCn1c(SCC(=O)N/N=C/c2ccncc2)nc2ccccc21	-15.7% (inactive)
CNC(=O)C(NC(=O)c1ccccc1)=C(C)C	-12.3% (inactive)
CCS(=O)(=O)c1cc([N+](=O)[O-])c(Sc2ccccc2N)s1	-43.9% (inactive)
COc1ccccc1NC(=O)c1cc(Cl)nc2ccccc12	-12.4% (inactive)
CCOc1c(Nc2cccc(Cl)c2)c(=O)c1=O	-2.35% (inactive)
COc1ccc(NC(=O)/C(Cl)=C(/Cl)S(=O)Cc2ccc(C)cc2)cn1 (centres undefined)	72.4% (active)
CCNc1nc(NCC)nc(N/N=C/c2ccc(O)c(OC)c2)n1	-10% (inactive)
CCc1cc2c(=O)c(-c3ccc(F)cc3)c(C(F)(F)F)oc2cc1OCC(=O)O	-6.75% (inactive)
Cc1onc(-c2c(Cl)cccc2Cl)c1C(=O)NNC(=O)c1c(-c2c(Cl)cccc2Cl)noc1C	-1.5% (inactive)
CCOC(=O)c1c(NC(=S)NC)sc2c1CCCC2	-8.08% (inactive)
COc1ccc(CCNC(=O)C(=O)Nc2ccc3nc4n(c(=O)c3c2)CCCCC4)cc1OC	3.62% (inactive)
O=C(Nc1ccc(F)cc1)c1cc2c(s1)CCCC2	-16.8% (inactive)
Cn1c(=NC(=O)c2ccc3c(c2)OCCO3)sc2cc(S(C)(=O)=O)ccc21	37% (active)
Cc1cc(C)nc(S/C=C/C(=O)c2ccccc2)n1	45.8% (active)
Cn1cccc1/C=N/NC(=O)CNc1cccc2ccccc12	-9.96% (inactive)
CCOC(=O)C1CCN(C(=O)Nc2ccc(C)c(Cl)c2)CC1	-11.1% (inactive)
COc1ccccc1OCC(=O)O/N=C(\N)c1ccccn1	-10.7% (inactive)
CC1(C)CCSC(/C=C/c2ccccc2)=N1	3.53% (inactive)
COCCn1c(=NC(=O)c2ccccc2[N+](=O)[O-])sc2cc(S(C)(=O)=O)ccc21	-5.21% (inactive)
COc1ccc(COCCN2CCN(S(=O)(=O)c3ccccc3)CCC2=O)cc1	16.8% (inactive)
N#CCC(=O)N/N=C/c1cn(Cc2ccc3ccccc3c2)c2ccccc12	-6.67% (inactive)
COC(=O)N(NC(=O)C(O)(C(C)C)C(C)C)c1ccccc1	-12.4% (inactive)
Cc1nc(SCc2ccc(F)cc2)c([N+](=O)[O-])[nH]1	30.6% (active)
Cc1cc(C)nc(SCc2cn3c(C)cc(C)nc3n2)n1	-13.6% (inactive)

Structure (SMILES)	signal enhancement
CCOc1ccc(C2NC(=S)NC3=C2CCc2ccccc23)cc1 (centres undefined)	-16.9% (inactive)
O=C(CCl)Nc1cccc(CP(=O)(c2ccccc2)c2ccccc2)c1	-14.8% (inactive)
Cn1cnc([N+](=O)[O-])c1Sc1n[nH]c(N)n1	-5.56% (inactive)
CCOC(=O)C(=CNNc1ccsc1C(=O)OC)C(=O)OCC	-27.3% (inactive)
COc1ccc(OCC(O)CNCCNc2nccc(C(F)(F)F)n2)cc1 (centres undefined)	-12.4% (inactive)
O=S(=O)(c1ccc(NC(=S)NN=C(C2CC2)C2CC2)cc1)N1CCOCC1	-6.04% (inactive)
COc1cc(C=O)ccc1Oc1nnnn1-c1ccccc1	-12.6% (inactive)
CCOC(=O)CNC(=O)CSc1nnnn1-c1cc(C)ccc1C	16.5% (inactive)
Cc1cc(Nc2ccc(N3CCOCC3)cc2)c2cccc(C)c2n1	5.92% (inactive)
Cc1onc(NC(=O)c2ccc([N+](=O)[O-])o2)c1Br	-5.7% (inactive)
O=c1[nH]c2cccnc2n1-c1ccc([N+](=O)[O-])cc1	-12% (inactive)
Nc1ccccc1SC(C[N+](=O)[O-])c1ccccc1 (centres undefined)	-3.83% (inactive)
COc1ccc(CNC(=O)C(Cc2ccccc2)n2cccc2)cc1 (centres undefined)	-4.92% (inactive)
Cc1c(C(=O)N(Cc2ccccc2)Cc2cccnc2)cnn1-c1ccc(F)cc1	-11.7% (inactive)
CCO[C@@H]1OC(C(=O)NC2CC2)=C[C@H](C)[C@H]1CCCO	-12.6% (inactive)
Brc1ccc2c(c1)[C@H]1OCC[C@H]1[C@@H](c1cccs1)N2	-17.3% (inactive)
N#Cc1ccc(Oc2ccc(C(F)(F)F)cc2NC(=O)c2ccc(F)cc2)cc1	-13.7% (inactive)
CC(C)COC(=O)n1c(=O)oc2ccc(S(=O)(=O)N3CCCCC3)cc21	-7.89% (inactive)
Cc1ccc(NC(=O)OCc2cncs2)cc1	-21.3% (inactive)
CCc1ccccc1N1CN(Cc2ccco2)CNC1=S	2.19% (inactive)
CNC(=O)c1csc(Cc2c(Cl)sc3ccc(Cl)cc23)n1	-3.68% (inactive)
Cc1nc(/N=C(\N)NC(=O)NC2CCCCC2)nc2ccccc12	-4.72% (inactive)
O=C1NNC(c2ccccc2)=N/C1=C\c1ccc(Cl)cc1	-9.72% (inactive)
CC(=O)Nc1ccc(OCC(=O)NCc2ccc(C)cc2)cc1	-12.3% (inactive)

Structure (SMILES)	signal enhancement
O=C(NC(=O)c1cc(OCC(F)(F)F)ccc1OCC(F)(F)F)Nc1ccccc1	-3.24% (inactive)
O=S(=O)(c1ccccc1)N1CN(Cc2ccc(F)cc2)c2nc3ccccc3nc21	-0.23% (inactive)
O=C(CCS(=O)(=O)c1ccccc1Cl)Nc1ccc(S(=O)(=O)Nc2ncccn2)cc1	-14.3% (inactive)
CC1CN(c2nc(Nc3ccccc3)nc(N)c2[N+](=O)[O-])CC(C)O1 (centres undefined)	-20.6% (inactive)
CCc1cc2c(=O)c(-c3nc4ccccc4n3C)c(CCCC(=O)O)oc2cc1OC(=O)C(C)(C)C	32.3% (active)
Clc1cccc(CN2COc3c(cc(Cl)c4cccnc34)C2)c1	46.8% (active)
CCNC(=O)CCc1nc(-c2ccc(C)cc2)no1	8.03% (inactive)
Clc1ccc(C[n+]2cc(-c3ccccc3)n3c2CCC3)cc1	-18.4% (inactive)
S=c1[nH]nc(-c2cccs2)n1/N=C/c1cn(-c2ccccc2)nc1-c1ccc(Cl)cc1	-7.25% (inactive)
O=C1C2C3C=CC(C3)C2C(=O)N1c1ccc(S(=O)(=O)Nc2nccs2)cc1 (centres undefined)	-8.32% (inactive)
O=C(Nc1nnc(-c2ccc(Cl)cc2)o1)c1ccccc1Br	108% (active)
Cc1nc(SCC(=O)c2ccccc2)c([N+](=O)[O-])[nH]1	-9.82% (inactive)
O=c1oc(-c2ccccc2NS(=O)(=O)c2ccc(Cl)cc2)nc2ccccc12	-16.5% (inactive)
CN(c1ccc(C(=O)NCCC2=CCCCC2)cc1)S(C)(=O)=O	-36.2% (inactive)
O=C(NCCCn1ccnc1)C(=O)NCC1OCCN1S(=O)(=O)c1cc(F)ccc1F (centres undefined)	-1.11% (inactive)
COc1ccc(CCNC(=O)C2CC3Cn4c(nc5cc(C)c(C)cc54)C3N2C)cc1 (centres undefined)	13% (inactive)
COc1ccc(/C=C/C(=O)Nc2ccc3c(c2)OCCO3)cc1OC	-7.44% (inactive)
CCOC(=O)/C=C/CN(C(=O)OC(C)(C)C)S(=O)(=O)N1CC=CC1	1.19% (inactive)
Cc1cc([N+](=O)[O-])nn1Cc1ccc(F)cc1	-10.9% (inactive)
S=C(NNC(=S)NC1CC2CCC1C2)NC1CC2C=CC1C2 (centres undefined)	-3.28% (inactive)
CCC(C)(C)NC(=O)C(c1ccc(O)cc1)N(C(=O)Cn1nnc2ccccc21)c1ccc(NC(C)=O)cc1 (centres undefined)	-11.7% (inactive)
Cc1nnc(C)c2c(C)n(N)c(C)c12	-11.1% (inactive)
